Assay results: ChEMBL document CHEMBL2086357 (Eur J Med Chem, 2012); call rule not given here

Key:
[1] = Inhibition of starfish CDK1/cyclin B using histone H1 as substrate after 10 mins in presence of [gamma32P}ATP; parameters: species or system Asteroidea
[2] = biological target: Cyclin-dependent kinase 2/cyclin A (Homo sapiens) (UniProt P24941+P20248+P78396); assay: Inhibition of recombinant CDK2/cyclin A expressed in Sf21 cells using histone H1 as substrate at 10 uM after 10 mins by scintillation counting in presence of [32P]ATP
Outline: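 CDK2/cyclin A was combined on ice with histone H1 substrate in kit buffer, then inhibitor was added. Prediluted ³²P-ATP with MgCl2 and cold ATP was added, and tubes were shaken for 10 min at 30 °C. Aliquots were spotted on phosphocellulose paper, washed three times in 0.75% phosphoric acid, rinsed in acetone and counted by scintillation. Percent inhibition versus an untreated control is the mean of duplicate experiments.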

[3] = system: PC-3; assay: Antiproliferative activity against human PC3 cells after 96 hrs by MTT assay; format: functional; conditions: PC-3, 96 h
[4] = system: A549; assay: Antiproliferative activity against human A549 cells after 96 hrs by MTT assay; format: functional; conditions: A549, 96 h
[5] = system: LoVo; assay: Antiproliferative activity against human LoVo cells after 96 hrs by MTT assay; format: functional
[6] = system: MCF7; assay: Antiproliferative activity against human MCF7 cells after 96 hrs by MTT assay; format: functional; conditions: MCF7, 96 h
[7] = biological target: Cyclin-dependent kinase 2/cyclin E1 (Homo sapiens, UniProt P24941); assay: Inhibition of CDK2/cyclin E; format: protein-complex assay
[8] = biological target: Cyclin-dependent kinase 2/cyclin A (Homo sapiens, UniProt P24941); assay: Inhibition of CDK2/cyclin A; format: protein-complex assay
[9] = Drug degradation in DMEM cell culture medium assessed as (E)-5-(Hydroxyimino)-10-methyl-2,3,4,5-tetrahydroazepino[3,4-b]indol-1(10H)-one at 10 to 100 nmol after 7 days by NMR analysis; format: physicochemical; conditions: 168 h
Outline: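 Two solutions of the compound in cell culture medium (10 and 100) were held at 37 °C for seven days. They were then extracted with ethyl acetate, and breakdown was assessed by NMR.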

[10] = system: Jurkat; assay: Inhibition of PMA- and PHA-stimulated IL2 production in human Jurkat T cells incubated for 30 mins prior to PMA- and PHA-stimulation by competitive enzyme immunoassay; format: functional, cell-based
[11] = system: CCRF-CEM; assay: Growth inhibition of human CCRF-CEM cells up to 48 hrs by trypan blue exclusion assay; format: functional

inhibition [2] [%] | GI50 [3] [µM] | GI50 [4] [µM] | GI50 [5] [µM] | GI50 [6] [µM] | Structure (SMILES) | further results
– | – | – | – | – | O=C1Cc2c([nH]c3ccc(Br)cc23)-c2ccccc2N1 [KENPAULLONE] | IC50 [1]: 0.4 µM
22 | – | – | – | – | Cn1c(Br)c(Br)c2c1C(=O)NCC/C2=N\OCc1ccccc1 | –
– | > 100 | > 100 | 36.8 | > 100 | Cn1c2c(c3ccccc31)C(=O)CCNC2=O | –
– | > 100 | > 100 | > 100 | > 100 | O=C1CCNC(=O)c2[nH]ccc21 [ALDISIN] | –
– | – | – | – | – | NC1=NC(=O)/C(=C2\CCNC(=O)c3[nH]c(Br)cc32)N1 [HYMENIALDISINE] | IC50 [7]: 0.04 µM; IC50 [8]: 0.07 µM
32 | 23.4 | 34.9 | 24.3 | 28.1 | O=C1NCC/C(=N\OCc2ccccc2)c2c1[nH]c1ccccc21 | –
– | > 100 | > 100 | 40.5 | > 100 | O=C1NCC/C(=N\O)c2c1[nH]c1ccccc21 | –
13 | – | – | – | – | Cn1c(Br)c(Br)c2c1C(=O)NCC/C2=N\OCC1CCCCC1 | –
12 | 29.1 | 32.1 | 20.5 | 23.3 | Cn1c2c(c3ccccc31)/C(=N/OCC1CCCCC1)CCNC2=O | Drug degradation [9]: Not Active
– | > 100 | 97.7 | 36.9 | > 100 | O=C1NCCC(=O)c2c1[nH]c1ccccc21 | –
45 | 46.2 | 63.3 | 27.2 | 54.6 | O=C1NCC/C(=N\O)c2c1[nH]c1ccc(Br)cc21 | –
– | > 100 | > 100 | 51.3 | > 100 | Cn1c2c(c3ccccc31)/C(=N/O)CCNC2=O | –
0 | – | – | – | – | O=C1NCC/C(=N\OCc2ccccc2)c2c1[nH]c(Br)c2Br | –
– | – | – | – | – | Cn1c2c(c3ccccc31)/C(=N/OCc1ccccc1)CCNC2=O | Drug degradation [9]: 50%
– | – | – | – | – | Nc1nc(C2=C3C(=Nc4ccccc43)C(=O)NCC2)c(O)[nH]1 | IC50 [10]: 3.5 µM; GI50 [11]: 1.7 µM
